Where “and” joins values, the source holds several entries; their conditions need not be identical. Equal entries are not always repeated.
Tests used:
Conditions in all cases: in vivo
Rattus norvegicus [1] = experiment: The biodistribution of the [125I]-labeled compound in rats after intravenous injection was evaluated in muscle at 4.00 hrs; value ranges from 0.03-0.04 (ID.kg/g); format: ADME, organism-based, Muscle tissue
In short: (§1)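 Male Sprague-Dawley rats (250–300 g) under ether anesthesia given iv 0.1 mL saline containing 10–15 μCi of NCA ¹²⁵I-labeled agent (chloramine-T iodination, HPLC-purified). Groups of 3 killed at 0.25, 1 and 4 h. Blood and tissues excised, weighed and γ-counted. Values are mean (range) of % injected dose × body mass (kg) per gram of tissue.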

Rattus norvegicus [2] = experiment: The biodistribution of the [125I]-labeled compound in rats after intravenous injection was evaluated in adrenal at 1.00 hrs; value ranges from 0.80-1.14 (ID.kg/g); format: ADME, organism-based
In short: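 Male Sprague-Dawley rats (250–300 g) under ether anesthesia were given an iv injection of no-carrier-added 125I-labelled agent (10–15 μCi in 0.1 mL saline). The agent was iodinated with chloramine-T in acetate buffer and purified by C-18 HPLC. Groups of N = 3 were killed at 0.25, 1 and 4 h. Blood and tissues were weighed and γ-counted. Values are % ID·kg/g, mean (range).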

Canis familiaris [3] = experiment: The biodistribution of the [131I]-labeled compound in dog (mass= 5.7 kg), 2 hr after intravenous injection was evaluated in heart; format: ADME, organism-based, Canis lupus familiaris
In short: (§2)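 One female dog (5.7 kg) premedicated im with acepromazine maleate, then anesthetized iv with sodium nembutal/saline (1:1). Given 1.0 mCi iv of ¹³¹I-labeled agent. Killed 2 h post-dose with iv nembutal. Tissues excised, weighed and counted; blood, fat and muscle masses estimated as 7.5%, 27.5% and 40% of body weight. Expressed as % ID/organ and % ID·kg/g.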

Rattus norvegicus [4] = experiment: The biodistribution of the [125I]-labeled compound in rats after intravenous injection was evaluated in liver at 0.25 hr; value ranges from 0.27-0.39 (ID.kg/g); format: ADME, organism-based
In short: (§3)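 Male Sprague-Dawley rats (250–300 g), under ether anesthesia, given 10–15 μCi of the NCA ¹²⁵I-labeled agent iv in 0.1 mL saline. Groups of N = 3 were killed at 0.25, 1 or 4 h. Blood and tissues were removed, weighed and counted in a γ-well scintillation counter. Values are mean % ID·kg/g (range).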

Rattus norvegicus [5] = experiment: The biodistribution of the [125I]-labeled compound in rats after intravenous injection was evaluated in heart at 1.00 hrs; value ranges from 0.26-0.37 (ID.kg/g); format: ADME, organism-based; in short: as §3
Rattus norvegicus [6] = experiment: The biodistribution of the [125I]-labeled compound in rats after intravenous injection was evaluated in lung at 4.00 hrs; value ranges from 0.45-0.67 (ID.kg/g); format: ADME, organism-based; in short: as §3
Rattus norvegicus [7] = experiment: The biodistribution of the [125I]-labeled compound in rats after intravenous injection was evaluated in thyroid at 4.00 hrs; value ranges from 4.85-5.46 (ID.kg/g); format: ADME, organism-based, Thyroid gland; in short: as §1
Canis familiaris [8] = experiment: The biodistribution of the [131I]-labeled compound in dog (mass= 5.7 kg), 2 hr after intravenous injection was evaluated in cortex (ID.kg/g); format: ADME, organism-based, Canis lupus familiaris; in short: as §2
Rattus norvegicus [9] = experiment: The biodistribution of the [125I]-labeled compound in rats after intravenous injection was evaluated in lung at 0.25 hrs; value ranges from 0.81-1.16 (ID.kg/g); format: ADME, organism-based; in short: as §3
Rattus norvegicus [10] = experiment: The biodistribution of the [125I]-labeled compound in rats after intravenous injection was evaluated in kidney at 1.00 hrs; value ranges from 0.52-0.61 (ID.kg/g); format: ADME, organism-based; in short: as §3
Rattus norvegicus [11] = experiment: The biodistribution of the [125I]-labeled compound in rats after intravenous injection was evaluated in liver at 4.00 hrs; value ranges from 0.40-0.52 (ID.kg/g); format: ADME, organism-based; in short: as §3
Canis familiaris [12] = experiment: The biodistribution of the [131I]-labeled compound in dog (mass= 5.7 kg), 2 hr after intravenous injection was evaluated in liver (ID.kg/g); format: ADME, organism-based, Canis lupus familiaris; in short: as §2
Canis familiaris [13] = experiment: The biodistribution of the [131I]-labeled compound in dog (mass= 5.7 kg), 2 hr after intravenous injection was evaluated in heart (ID.kg/g); format: ADME, organism-based, Canis lupus familiaris; in short: as §2
Canis familiaris [14] = experiment: The biodistribution of the [131I]-labeled compound in dog (mass= 5.7 kg), 2 hr after intravenous injection was evaluated in kidney; format: ADME, organism-based, Canis lupus familiaris; in short: as §2

CCCCN1CCN(c2ccc(I)cc2)CC1
Biodistribution (Rattus norvegicus [1]): 0.04% | Biodistribution (Rattus norvegicus [2]): 1.14% | Biodistribution (Canis familiaris [3]): 0.182% | Biodistribution (Rattus norvegicus [4]): 0.39% | Biodistribution (Rattus norvegicus [5]): 0.37% | Biodistribution (Rattus norvegicus [6]): 0.67% | Biodistribution (Rattus norvegicus [7]): 5.46% | Biodistribution (Canis familiaris [8]): 0.171% | Biodistribution (Rattus norvegicus [9]): 1.16% | Biodistribution (Rattus norvegicus [10]): 0.61% | Biodistribution (Rattus norvegicus [11]): 0.52% | Biodistribution (Canis familiaris [12]): 6.68% and 1.88% | Biodistribution (Canis familiaris [13]): 0.85% | Biodistribution (Canis familiaris [14]): 0.88%

— ChEMBL document CHEMBL1123589, “Phenylpiperazine-based radiopharmaceuticals for brain imaging. 3. Synthesis and evaluation of radioiodinated 1-alkyl-4-phenylpiperazines” (J Med Chem, 1987)
